What was measured:
[1] = Inhibition of Plasmodium falciparum HGXPRT by spectrophotometric assay
Summary of the method: (§1)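 Spectrophotometric assay at 25°C in 0.1 M Tris-HCl, 10 mM MgCl2, pH 7.4. PRib-PP was the variable substrate and guanine the fixed substrate at a saturating 60 μM. Values are apparent Ki, since only one concentration of the second substrate was used, calculated from Km(app) = Km(1+[I]/Ki(app)).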

[2] = target: T1, Hypoxanthine-guanine phosphoribosyltransferase (Homo sapiens, UniProt P00492); assay: Inhibition of human HGPRT by spectrophotometric assay; summary of the method: as §1
T1 sequence (P00492 whole entry): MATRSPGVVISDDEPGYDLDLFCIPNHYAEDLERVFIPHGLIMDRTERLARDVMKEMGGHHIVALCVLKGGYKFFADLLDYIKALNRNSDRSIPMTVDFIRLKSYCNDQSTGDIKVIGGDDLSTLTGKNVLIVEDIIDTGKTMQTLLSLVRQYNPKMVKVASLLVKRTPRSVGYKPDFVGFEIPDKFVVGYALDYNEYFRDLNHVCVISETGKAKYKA

[3] = Cytotoxicity against human HGPRT-deficient thioguanine-resistant C32TG cells after 4 days; assay type: cell-based
Summary of the method: (§2)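 Cells seeded in 96-well plates at 7,500 (A549) or 15,000 (C32, C32-TG) per well; compounds added at serial dilutions 24 h later. Incubated four days at 37°C, then trypsinized and counted with a Coulter Counter. CC50 is the concentration giving 50% proliferation versus untreated cells, obtained by extrapolation; mean ± SEM of two or three independent tests.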

[4] = Cytotoxicity against human A549 cells after 4 days; assay type: cell-based; summary of the method: as §2
Plasmodium falciparum [5] = assay: Antimalarial activity against chloroquine-resistant Plasmodium falciparum W2 infected in erythrocytes assessed as inhibition of [3H]-hypoxanthine incorporation after 6 days; assay type: functional, organism-based
Plasmodium falciparum [6] = assay: Antimalarial activity against chloroquine-sensitive Plasmodium falciparum D6 infected in erythrocytes assessed as inhibition of [3H]-hypoxanthine incorporation after 6 days; assay type: functional, organism-based
[7] = Cytotoxicity against human C32 cells after 4 days; assay type: cell-based; summary of the method: as §2

`O=c1[nH]cnc2c1ncn2CCN(CCP(=O)(O)O)CC(O)CO` (configuration not stated) gave a Ki [1] of 5 µM and a Ki [2] of 3.8 µM.
Molecule `CCOC(=O)[C@H](Cc1ccccc1)NP(=O)(CCN(CCC(=O)OC)CCn1cnc2c(=O)[nH]cnc21)N[C@@H](Cc1ccccc1)C(=O)OCC` has a CC50 at 96 h [3] of 212 µM, a CC50 at 96 h [4] of 70 µM and an IC50 (Plasmodium falciparum [5]) of 2.9 µM. For the same molecule, the IC50 (Plasmodium falciparum [6]) was 3.5 µM and the CC50 at 96 h [7] was > 300 µM.
`CC(C)OC(=O)[C@H](Cc1ccccc1)NP(=O)(CCN(CCOCc1ccccc1)CCn1cnc2c(=O)[nH]cnc21)N[C@@H](Cc1ccccc1)C(=O)OC(C)C` gave a CC50 at 96 h [3] of 18 µM, a CC50 at 96 h [4] of 23 µM and an IC50 (Plasmodium falciparum [5]) of 2.8 µM. For the same molecule, the IC50 (Plasmodium falciparum [6]) was 1.5 µM and the CC50 at 96 h [7] was 13 µM.
With `CCOC(=O)[C@H](Cc1ccccc1)NP(=O)(CCN(CCn1cnc2c(=O)[nH]c(N)nc21)CCP(=O)(N[C@@H](Cc1ccccc1)C(=O)OCC)N[C@@H](Cc1ccccc1)C(=O)OCC)N[C@@H](Cc1ccccc1)C(=O)OCC` the CC50 at 96 h [3] was 53 µM, the CC50 at 96 h [4] was 144 µM and the IC50 (Plasmodium falciparum [5]) was 7.4 µM. It also gave an IC50 (Plasmodium falciparum [6]) of 6.3 µM and a CC50 at 96 h [7] of 51 µM.
For `Nc1nc2c(ncn2CCN(CCOCc2ccccc2)CCP(=O)(O)O)c(=O)[nH]1`, the Ki [1] was 2.4 µM and the Ki [2] was 1.9 µM.
For `O=c1[nH]cnc2c1ncn2CCN(CCOCc1ccccc1)CCP(=O)(O)O`, the Ki [1] was 4.3 µM and the Ki [2] was 13 µM.
`CCOC(=O)[C@H](Cc1ccccc1)NP(=O)(CCN(CCn1cnc2c(=O)[nH]cnc21)CP(=O)(N[C@@H](Cc1ccccc1)C(=O)OCC)N[C@@H](Cc1ccccc1)C(=O)OCC)N[C@@H](Cc1ccccc1)C(=O)OCC` gave a CC50 at 96 h [3] of 25 µM, a CC50 at 96 h [4] of 41 µM and an IC50 (Plasmodium falciparum [5]) of 1.6 µM. For the same molecule, the IC50 (Plasmodium falciparum [6]) was 4.7 µM and the CC50 at 96 h [7] was 23 µM.
For `CCOC(=O)[C@H](Cc1ccccc1)NP(=O)(CCN(CCCC(=O)OC)CCn1cnc2c(=O)[nH]c(N)nc21)N[C@@H](Cc1ccccc1)C(=O)OCC`, the CC50 at 96 h [3] was ≥ 246 µM, the CC50 at 96 h [4] was ≥ 232 µM and the IC50 (Plasmodium falciparum [5]) was 5.7 µM. For the same molecule, the IC50 (Plasmodium falciparum [6]) was 8.6 µM and the CC50 at 96 h [7] was 234 µM.
Molecule `CC(C)OC(=O)[C@H](Cc1ccccc1)NP(=O)(CCN(CCOCc1ccccc1)CCn1cnc2c(=O)[nH]c(N)nc21)N[C@@H](Cc1ccccc1)C(=O)OC(C)C` has a CC50 at 96 h [3] of 23 µM, a CC50 at 96 h [4] of 20 µM and an IC50 (Plasmodium falciparum [5]) of 2.9 µM. For the same molecule, the IC50 (Plasmodium falciparum [6]) was 1.6 µM and the CC50 at 96 h [7] was 17 µM.
In the case of `CCOC(=O)[C@H](Cc1ccccc1)NP(=O)(CCN(CCn1cnc2c(=O)[nH]c(N)nc21)CP(=O)(N[C@@H](Cc1ccccc1)C(=O)OCC)N[C@@H](Cc1ccccc1)C(=O)OCC)N[C@@H](Cc1ccccc1)C(=O)OCC`, the CC50 at 96 h [3] is reported as 56 µM, the CC50 at 96 h [4] is reported as > 300 µM and the IC50 (Plasmodium falciparum [5]) is reported as 4.6 µM. It also gave an IC50 (Plasmodium falciparum [6]) of 10.4 µM and a CC50 at 96 h [7] of 65 µM.
`CCOC(=O)[C@H](Cc1ccccc1)NP(=O)(CCN(CCn1cnc2c(=O)[nH]cnc21)CCP(=O)(N[C@@H](Cc1ccccc1)C(=O)OCC)N[C@@H](Cc1ccccc1)C(=O)OCC)N[C@@H](Cc1ccccc1)C(=O)OCC` gave a CC50 at 96 h [3] of 48 µM, a CC50 at 96 h [4] of 79 µM and an IC50 (Plasmodium falciparum [5]) of 2.7 µM. It also gave an IC50 (Plasmodium falciparum [6]) of 3.1 µM and a CC50 at 96 h [7] of 48 µM.
In the case of `Nc1nc2c(ncn2CCN(CCP(=O)(O)O)CP(=O)(O)O)c(=O)[nH]1`, the Ki [1] is reported as 1 µM and the Ki [2] is reported as 2 µM.
`Nc1nc2c(ncn2CCN(CCP(=O)(O)O)CC(O)CO)c(=O)[nH]1` (configuration not stated) showed a Ki [1] of 0.6 µM and a Ki [2] of 0.6 µM.
With `O=c1[nH]cnc2c1ncn2CCN(CCP(=O)(O)O)CP(=O)(O)O` the Ki [1] was 6 µM and the Ki [2] was 10 µM.
For `CCOC(=O)[C@H](Cc1ccccc1)NP(=O)(CCN(CCC(=O)OC)CCn1cnc2c(=O)[nH]c(N)nc21)N[C@@H](Cc1ccccc1)C(=O)OCC`, the CC50 at 96 h [3] was > 300 µM, the CC50 at 96 h [4] was > 300 µM and the IC50 (Plasmodium falciparum [5]) was 5.6 µM. For the same molecule, the IC50 (Plasmodium falciparum [6]) was 11.8 µM and the CC50 at 96 h [7] was > 300 µM.
Work on `CCOC(=O)[C@H](Cc1ccccc1)NP(=O)(CCN(CCCC#N)CCn1cnc2c(=O)[nH]cnc21)N[C@@H](Cc1ccccc1)C(=O)OCC` yielded a CC50 at 96 h [3] of 89 µM, a CC50 at 96 h [4] of 30 µM and an IC50 (Plasmodium falciparum [5]) of 5.5 µM. For the same molecule, the IC50 (Plasmodium falciparum [6]) was 4.2 µM and the CC50 at 96 h [7] was 102 µM.

— ChEMBL document CHEMBL3603793, “Antimalarial activity of prodrugs of N-branched acyclic nucleoside phosphonate inhibitors of 6-oxopurine phosphoribosyltransferases” (Bioorg Med Chem, 2015)
